Results as given in ChEMBL document CHEMBL5058577, “EUbOPEN Chemogenomics Library 2 (Multiplex)” (2022).

System: HEK-293T
Assay: Multiplex assay against HEK293T
Assay type: toxicity, cell-based
Settings: human
Summary of the method: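 Compound was added to live cells that had been stained at seeding with Hoechst33342, BioTracker Green Microtubule Cytoskeleton Dye, MitoTracker Red and Annexin V Alexa Fluor 680, and imaging followed on a CQ1 microscope at 37°C and 5% CO2. CellPathfinder machine-learning gating divided cells into Hoechst high-intensity objects or normal cells, normal cells into healthy, pyknosed or fragmented nuclei, and pyknosed cells into mitotic or apoptotic. Tubulin, mitochondrial-mass and membrane-permeability phenotypes are per cents of healthy-nucleus cells.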

[1] = 12 h, 1 µM, compound concentration 1 uM, replicate 1
[2] = 12 h, 1 µM, compound concentration 1 uM, replicate 2
[3] = 12 h, 10 µM, compound concentration 10 uM, replicate 1
[4] = 12 h, 10 µM, compound concentration 10 uM, replicate 2
[5] = 24 h, 1 µM, compound concentration 1 uM, replicate 1
[6] = 24 h, 1 µM, compound concentration 1 uM, replicate 2
[7] = 24 h, 10 µM, compound concentration 10 uM, replicate 1
[8] = 24 h, 10 µM, compound concentration 10 uM, replicate 2
[9] = 48 h, 1 µM, compound concentration 1 uM, replicate 1
[10] = 48 h, 1 µM, compound concentration 1 uM, replicate 2
[11] = 48 h, 10 µM, compound concentration 10 uM, replicate 1
[12] = 48 h, 10 µM, compound concentration 10 uM, replicate 2

CC(=O)NCCc1c(Cc2ccccc2)[nH]c2ccccc12 [LUZINDOLE]
Population Apoptotic (%) [1]: 38%
Population Fragmented Nuclei (%) [1]: 7%
Population Healthy Nuclei (%) [1]: 79%
Population Hoechst High Intensity Objects (%) [1]: 11%
Population Membrane Permeable-Phenotype (%) [1]: 0%
Population Mitochondria Different-Phenotype (%) [1]: 54%
Population Mitotic Cells (%) [1]: 61%
Population Normal (%) [1]: 88%
Population Pyknosed Nuclei (%) [1]: 12%
Population Tubulin-Different-Phenotype (%) [1]: 39%
Total Cell Count [1]: 412
Population Apoptotic (%) [2]: 43%
Population Fragmented Nuclei (%) [2]: 5%
Population Healthy Nuclei (%) [2]: 80%
Population Hoechst High Intensity Objects (%) [2]: 8%
Population Mitochondria Different-Phenotype (%) [2]: 68%
Population Mitotic Cells (%) [2]: 56%
Population Normal (%) [2]: 91%
Population Pyknosed Nuclei (%) [2]: 13%
Population Tubulin-Different-Phenotype (%) [2]: 27%
Total Cell Count [2]: 304
Population Apoptotic (%) [3]: 37%
Population Fragmented Nuclei (%) [3]: 8%
Population Healthy Nuclei (%) [3]: 77%
Population Hoechst High Intensity Objects (%) [3]: 10%
Population Membrane Permeable-Phenotype (%) [3]: 0%
Population Mitochondria Different-Phenotype (%) [3]: 61%
Population Mitotic Cells (%) [3]: 62%
Population Normal (%) [3]: 89%
Population Pyknosed Nuclei (%) [3]: 14%
Population Tubulin-Different-Phenotype (%) [3]: 45%
Total Cell Count [3]: 379
Population Apoptotic (%) [4]: 53%
Population Fragmented Nuclei (%) [4]: 5%
Population Healthy Nuclei (%) [4]: 80%
Population Hoechst High Intensity Objects (%) [4]: 9%
Population Mitochondria Different-Phenotype (%) [4]: 72%
Population Mitotic Cells (%) [4]: 46%
Population Normal (%) [4]: 90%
Population Tubulin-Different-Phenotype (%) [4]: 35%
Total Cell Count [4]: 315
Population Apoptotic (%) [5]: 20%
Population Fragmented Nuclei (%) [5]: 12%
Population Healthy Nuclei (%) [5]: 75%
Population Hoechst High Intensity Objects (%) [5]: 7%
Population Membrane Permeable-Phenotype (%) [5]: 0%
Population Mitochondria Different-Phenotype (%) [5]: 33%
Population Mitotic Cells (%) [5]: 80%
Population Normal (%) [5]: 92%
Population Pyknosed Nuclei (%) [5]: 11%
Population Tubulin-Different-Phenotype (%) [5]: 26%
Total Cell Count [5]: 546
Population Apoptotic (%) [6]: 40%
Population Fragmented Nuclei (%) [6]: 7%
Population Healthy Nuclei (%) [6]: 82%
Population Hoechst High Intensity Objects (%) [6]: 8%
Population Mitochondria Different-Phenotype (%) [6]: 45%
Population Mitotic Cells (%) [6]: 60%
Population Normal (%) [6]: 91%
Population Pyknosed Nuclei (%) [6]: 10%
Population Tubulin-Different-Phenotype (%) [6]: 18%
Total Cell Count [6]: 379
Population Apoptotic (%) [7]: 40%
Population Fragmented Nuclei (%) [7]: 9%
Population Healthy Nuclei (%) [7]: 81%
Population Hoechst High Intensity Objects (%) [7]: 10%
Population Membrane Permeable-Phenotype (%) [7]: 1%
Population Mitochondria Different-Phenotype (%) [7]: 40%
Population Mitotic Cells (%) [7]: 60%
Population Normal (%) [7]: 89%
Population Pyknosed Nuclei (%) [7]: 8%
Population Tubulin-Different-Phenotype (%) [7]: 32%
Total Cell Count [7]: 502
Population Apoptotic (%) [8]: 28%
Population Fragmented Nuclei (%) [8]: 11%
Population Healthy Nuclei (%) [8]: 77%
Population Hoechst High Intensity Objects (%) [8]: 11%
Population Membrane Permeable-Phenotype (%) [8]: 0%
Population Mitochondria Different-Phenotype (%) [8]: 58%
Population Mitotic Cells (%) [8]: 71%
Population Normal (%) [8]: 88%
Population Pyknosed Nuclei (%) [8]: 11%
Population Tubulin-Different-Phenotype (%) [8]: 24%
Total Cell Count [8]: 388
Population Apoptotic (%) [9]: 24%
Population Fragmented Nuclei (%) [9]: 16%
Population Healthy Nuclei (%) [9]: 78%
Population Hoechst High Intensity Objects (%) [9]: 3%
Population Membrane Permeable-Phenotype (%) [9]: 1%
Population Mitochondria Different-Phenotype (%) [9]: 16%
Population Mitotic Cells (%) [9]: 75%
Population Normal (%) [9]: 96%
Population Pyknosed Nuclei (%) [9]: 5%
Population Tubulin-Different-Phenotype (%) [9]: 12%
Total Cell Count [9]: 965
Population Apoptotic (%) [10]: 46%
Population Fragmented Nuclei (%) [10]: 12%
Population Healthy Nuclei (%) [10]: 82%
Population Hoechst High Intensity Objects (%) [10]: 6%
Population Membrane Permeable-Phenotype (%) [10]: 0%
Population Mitochondria Different-Phenotype (%) [10]: 23%
Population Mitotic Cells (%) [10]: 53%
Population Normal (%) [10]: 93%
Population Tubulin-Different-Phenotype (%) [10]: 13%
Total Cell Count [10]: 522
Population Apoptotic (%) [11]: 27%
Population Fragmented Nuclei (%) [11]: 13%
Population Healthy Nuclei (%) [11]: 79%
Population Hoechst High Intensity Objects (%) [11]: 9%
Population Membrane Permeable-Phenotype (%) [11]: 0%
Population Mitochondria Different-Phenotype (%) [11]: 27%
Population Mitotic Cells (%) [11]: 72%
Population Normal (%) [11]: 90%
Population Pyknosed Nuclei (%) [11]: 7%
Population Tubulin-Different-Phenotype (%) [11]: 17%
Total Cell Count [11]: 742
Population Apoptotic (%) [12]: 36%
Population Fragmented Nuclei (%) [12]: 11%
Population Healthy Nuclei (%) [12]: 82%
Population Hoechst High Intensity Objects (%) [12]: 6%
Population Mitochondria Different-Phenotype (%) [12]: 32%
Population Mitotic Cells (%) [12]: 63%
Population Normal (%) [12]: 93%
Population Pyknosed Nuclei (%) [12]: 5%
Population Tubulin-Different-Phenotype (%) [12]: 19%
Total Cell Count [12]: 573
